Activity calls are given as the source filed them. The rule behind the calls is not given here. Bounds are passed on as bounds.

GI50, inhibition and Activity data for 15 compounds are collected here from ChEMBL document CHEMBL1152636, “Synthesis and biological evaluation of 14-(aminoalkyl-aminomethyl)aromathecins as topoisomerase I inhibitors: investigating the hypothesis of shared structure-activity relationships” (2009).

For experiment [1], the system named is SF-539. Kind of experiment: Cytotoxicity against human SF539 cells. Type of experiment: functional. The method in brief: (§1)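 NCI ~60 human tumor cell line screen; after a single-dose pass at 10−5 M, selected compounds run at five concentrations from 10−8 to 10−4 M; GI50 reported per cell line.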
For experiment [2], the system named is DU-145. The experiment is described as follows: Cytotoxicity against human DU145 cells. The experiment is classed as functional. The method in brief:
as §1

Experiment [3] deals with T1, DNA topoisomerase 1 (Homo sapiens) (UniProt P11387).
T1 sequence (whole entry): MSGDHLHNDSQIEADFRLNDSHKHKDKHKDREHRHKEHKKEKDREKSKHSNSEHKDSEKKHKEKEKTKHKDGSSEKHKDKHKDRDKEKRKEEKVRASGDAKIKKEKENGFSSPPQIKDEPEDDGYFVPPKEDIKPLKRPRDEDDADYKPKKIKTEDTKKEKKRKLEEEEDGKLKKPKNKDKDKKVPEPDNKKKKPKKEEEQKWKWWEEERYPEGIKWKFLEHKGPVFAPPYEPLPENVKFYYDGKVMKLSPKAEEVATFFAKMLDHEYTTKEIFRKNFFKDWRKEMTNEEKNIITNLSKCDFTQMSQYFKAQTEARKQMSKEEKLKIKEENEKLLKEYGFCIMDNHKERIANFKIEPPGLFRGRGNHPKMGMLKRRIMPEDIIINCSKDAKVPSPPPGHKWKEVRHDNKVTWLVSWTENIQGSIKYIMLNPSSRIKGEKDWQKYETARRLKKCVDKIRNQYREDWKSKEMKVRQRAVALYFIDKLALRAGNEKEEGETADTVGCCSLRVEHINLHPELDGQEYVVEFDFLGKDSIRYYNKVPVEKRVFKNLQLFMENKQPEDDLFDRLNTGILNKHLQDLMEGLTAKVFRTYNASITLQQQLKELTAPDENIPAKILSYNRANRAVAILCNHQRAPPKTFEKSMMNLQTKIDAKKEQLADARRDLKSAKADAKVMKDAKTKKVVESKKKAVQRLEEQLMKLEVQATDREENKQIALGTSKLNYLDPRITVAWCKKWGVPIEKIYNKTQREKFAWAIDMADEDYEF
The experiment is described as follows: Inhibition of human DNA topoisomerase 1 assessed as induction of enzyme-dependent DNA cleavage relative to 1 uM camptothecin.

In experiment [4] the test system is HOP-62. Kind of experiment: Cytotoxicity against human HOP62 cells. The experiment is classed as functional. The method in brief:
as §1

For experiment [5], the system named is SN12C. The experiment is described as follows: Cytotoxicity against human SN12C cells. The experiment is classed as functional. The method in brief: as §1
Experiment [6] relates to HCT-116. Kind of experiment: Cytotoxicity against human HCT116 cells. Type of experiment: functional. The method in brief: as §1
Experiment [7] has as its system OVCAR-3. Kind of experiment: Cytotoxicity against human OVCAR-3 cells. The experiment is classed as functional. In a few lines:
as §1

Experiment [8] has as its system UACC-62. The experiment is described as follows: Cytotoxicity against human UACC62 cells. The experiment is classed as functional. In a few lines: as §1
The subject of experiment [9] is MDA-MB-435. Kind of experiment: Cytotoxicity against human MDA-MB-435 cells. The experiment is classed as functional. The method in brief:
as §1

The nature of experiment [10]: Induction of cell growth in human NCI60 cell sat 10 uM. The experiment is classed as functional.

The term GI50 denotes the concentration at which growth is held to half of that of the control. Low readings indicate more potent growth inhibition, high ones less potent growth inhibition. The inhibition is the relative decrease from the control value, in per cent. On to `NCCCNCc1c2c(nc3ccccc13)-c1cc3ccccc3c(=O)n1C2`, for which the concentration for 50% growth inhibition (GI50) in experiment [1] worked out at 4900 nM; in experiment [2] it was 1100 nM; in experiment [4], 9800 nM; in experiment [5], 2100 nM; in experiment [6] it was 1500 nM; in experiment [7] it was 1400 nM. The GI50 in experiment [8] came out at 4800 nM; in [9], 6800 nM. Besides, the inhibition in [3] was 50%.
As to `NCCCCCCCCCCCNCc1c2c(nc3ccccc13)-c1cc3ccccc3c(=O)n1C2`, the inhibition result in experiment [3] is “inactive”.
Take `NCCCCCCNCc1c2c(nc3ccccc13)-c1cc3ccccc3c(=O)n1C2`: the 50% growth inhibitory concentration (GI50) in experiment [1] is 740 nM; in experiment [2], 330 nM; in [4], 1200 nM; in experiment [5], 510 nM; in [6] it was 630 nM; in [7] it was 1400 nM. In addition, the results for the 50% growth inhibitory concentration (GI50) in experiment [8] and in [9] were 2000 nM and 1500 nM, respectively. Besides, the inhibition in [3] was 50%.
For `CC[C@@]1(O)C(=O)OCc2c1cc1n(c2=O)Cc2cc3ccccc3nc2-1` [CAMPTOTHECIN], the GI50 in experiment [1] was found to be 10 nM; in experiment [2], 10 nM; in experiment [4], 10 nM; in experiment [5], 20 nM; in experiment [6], 30 nM; in experiment [8] it was 10 nM. For the same compound, the GI50 in experiment [9] was 40 nM.
For `NCCNCc1c2c(nc3ccccc13)-c1cc3ccccc3c(=O)n1C2`, the GI50 in experiment [1] was found to be 8300 nM; in experiment [2], 1400 nM; in experiment [4], 1400 nM; in experiment [5], 1500 nM; in experiment [6], 1500 nM; in experiment [7], 1700 nM. The figures for the GI50 in experiment [8] and in experiment [9] were 12600 nM and 11000 nM, respectively. In addition, the inhibition in [3] is 75%.
Take `NCCCCNCc1c2c(nc3ccccc13)-c1cc3ccccc3c(=O)n1C2`: the inhibition in [3] worked out at 75%.
Turning to `NCCCCCNCc1c2c(nc3ccccc13)-c1cc3ccccc3c(=O)n1C2`, the concentration for 50% growth inhibition (GI50) in experiment [1] turned out to be 7200 nM; in experiment [2], 1100 nM; in [4], 2600 nM; in experiment [5], 3200 nM; in [6], 3200 nM; in experiment [7], 8100 nM. Besides, the 50% growth inhibitory concentration (GI50) in experiment [8] is 1900 nM; in [9], 12600 nM. The inhibition in [3] came out at 25%.
Take `COc1cc2c3c(n(C)c(=O)c2cc1OC)-c1cc2c(cc1C3=O)OCO2`: the GI50 amounted to 41000 nM in experiment [1]; 37000 nM in experiment [2]; 1300 nM in [4]; 68000 nM in experiment [5]; 35000 nM in [6]; 4200 nM in experiment [8]. For the same compound, the concentration for 50% growth inhibition (GI50) in experiment [9] was found to be 96000 nM.
As for `NCCCCCCCNCc1c2c(nc3ccccc13)-c1cc3ccccc3c(=O)n1C2`, in experiment [3], the inhibition turned out to be 50%.
For `Cl.NCCCCCCCCCCNCc1c2c(nc3ccccc13)-c1cc3ccccc3c(=O)n1C2`, in [3], the inhibition entry is “inactive”. In experiment [10], this compound had an Activity of 30%.
Consider `NCCCCCCCCNCc1c2c(nc3ccccc13)-c1cc3ccccc3c(=O)n1C2`, for which the GI50 in experiment [1] came out at 1900 nM; in experiment [2] it was 1100 nM; in experiment [4], 2800 nM; in experiment [5], 1800 nM; in [6] it was 1800 nM; in experiment [7], 2500 nM. The GI50 in experiment [8] came to 1800 nM; in experiment [9], 3100 nM. The inhibition in experiment [3] is 25%.
`COc1cc2c3c(n(CCCNCCO)c(=O)c2cc1OC)-c1cc2c(cc1C3=O)OCO2` [LMP-744]: the 50% growth inhibitory concentration (GI50) in experiment [1] was 40 nM; in experiment [2], less than 10 nM; in experiment [4], 20 nM; in experiment [5] it was less than 10 nM; in [6] it was 100 nM; in experiment [7], 500 nM. Moreover, the GI50 in experiment [8] turned out to be 30 nM; in [9], 790 nM. Also, the inhibition result in [3] was “Active”.
Turning to `O=c1c2ccccc2cc2n1Cc1cc3ccccc3nc1-2` [ROSETTACIN], the GI50 in experiment [2] and in experiment [5] was greater than 100000 nM throughout.
On to `NCCCCCCCCCNCc1c2c(nc3ccccc13)-c1cc3ccccc3c(=O)n1C2`, for which the inhibition in experiment [3] stood at 25%.
As to `NCCCCCCCCCCCCNCc1c2c(nc3ccccc13)-c1cc3ccccc3c(=O)n1C2`, the 50% growth inhibitory concentration (GI50) in experiment [1] was found to be 1800 nM; in experiment [2], 2000 nM; in [4], 6500 nM; in experiment [5], 2500 nM; in experiment [6], 2000 nM; in [7], 1900 nM. Moreover, the GI50 in experiment [8] is 1900 nM; in [9], 1700 nM. For the same compound, in experiment [3], the inhibition result is “inactive”.
